Broadly, the IC50 is the concentration that inhibits the measured activity by half.

The values below come from article PMC10099454 (ACS Omega, 2023).

Bounds are passed on as bounds.

For assay [1] the following is noted: read-out: IC50 broad anticancer activity; cited from earlier work.
Another assay concerns A549. Kind of assay: MTT cytotoxicity assay. Particulars: Homo sapiens, A549, 48 h, read-out: IC50 A549. The assay is classed as cell-based. Summed up:
(§1)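 Human cancer (A549, MCF-7) and normal (MCF-10A, THLE2, WISH) lines cultured in RPMI-1640/DMEM with L-glutamine, 10% FBS and 1% penicillin-streptomycin at 37 °C, 5% CO2. […] MTT absorbance read at […]. IC50 taken from concentration-viability curves.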
Background: Tetrazolium dyes change colour on reduction, which living cells bring about.

A further assay relates to MCF-7. Kind of assay: MTT cytotoxicity assay. The assay is classed as cell-based. Particulars: Homo sapiens, MCF7, 48 h, read-out: IC50 MCF-7. Summed up: as §1
In a further assay the target is Topoisomerase II (Homo sapiens, UniProt P11388). Kind of assay: Topo II inhibition assay. The assay is classed as biochemical.
Topoisomerase II, sequence (P11388 whole entry): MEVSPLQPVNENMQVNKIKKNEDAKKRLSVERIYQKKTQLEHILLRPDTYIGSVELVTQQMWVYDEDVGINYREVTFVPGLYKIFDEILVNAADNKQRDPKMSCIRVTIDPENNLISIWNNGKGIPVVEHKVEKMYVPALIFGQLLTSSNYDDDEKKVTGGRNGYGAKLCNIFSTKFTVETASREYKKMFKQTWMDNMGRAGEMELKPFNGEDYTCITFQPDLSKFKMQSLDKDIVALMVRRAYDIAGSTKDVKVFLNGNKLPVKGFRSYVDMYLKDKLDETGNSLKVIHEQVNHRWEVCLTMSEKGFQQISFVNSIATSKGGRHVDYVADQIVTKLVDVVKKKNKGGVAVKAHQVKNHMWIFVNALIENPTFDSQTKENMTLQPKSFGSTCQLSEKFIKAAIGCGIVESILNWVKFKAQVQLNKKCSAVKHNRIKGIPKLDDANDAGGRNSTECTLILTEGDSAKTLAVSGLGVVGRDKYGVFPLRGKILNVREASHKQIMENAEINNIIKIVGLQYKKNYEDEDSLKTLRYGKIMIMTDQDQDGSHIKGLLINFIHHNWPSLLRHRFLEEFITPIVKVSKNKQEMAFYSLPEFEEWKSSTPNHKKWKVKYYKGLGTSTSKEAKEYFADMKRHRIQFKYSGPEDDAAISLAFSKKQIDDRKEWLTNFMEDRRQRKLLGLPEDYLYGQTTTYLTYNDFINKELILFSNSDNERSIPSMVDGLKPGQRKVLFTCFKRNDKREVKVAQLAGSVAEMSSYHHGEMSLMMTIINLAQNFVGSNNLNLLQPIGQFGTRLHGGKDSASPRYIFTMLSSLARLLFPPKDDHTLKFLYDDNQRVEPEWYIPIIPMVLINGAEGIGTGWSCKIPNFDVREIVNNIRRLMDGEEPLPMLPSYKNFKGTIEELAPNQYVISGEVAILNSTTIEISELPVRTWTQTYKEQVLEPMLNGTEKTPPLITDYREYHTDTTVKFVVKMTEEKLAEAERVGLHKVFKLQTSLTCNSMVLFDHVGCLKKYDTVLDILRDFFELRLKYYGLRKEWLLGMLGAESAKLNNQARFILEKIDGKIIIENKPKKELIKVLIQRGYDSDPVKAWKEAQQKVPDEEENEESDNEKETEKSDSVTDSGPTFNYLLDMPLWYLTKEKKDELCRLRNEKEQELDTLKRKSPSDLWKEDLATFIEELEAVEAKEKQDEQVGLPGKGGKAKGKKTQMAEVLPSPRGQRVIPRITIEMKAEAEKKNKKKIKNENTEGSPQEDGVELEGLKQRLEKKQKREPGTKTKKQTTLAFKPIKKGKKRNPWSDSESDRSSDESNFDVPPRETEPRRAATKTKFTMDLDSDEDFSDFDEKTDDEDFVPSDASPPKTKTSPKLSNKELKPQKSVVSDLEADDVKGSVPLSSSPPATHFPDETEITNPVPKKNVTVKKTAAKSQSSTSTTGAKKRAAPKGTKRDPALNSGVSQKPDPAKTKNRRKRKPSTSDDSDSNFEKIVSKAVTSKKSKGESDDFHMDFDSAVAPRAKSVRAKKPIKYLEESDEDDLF

On to `CCN1C(=O)C(=Cc2ccccc2)SC1=S` [BTR-1, 5-Benzylidene-3-ethyl rhodanine], for which the IC50 in assay [1] is below 10 µM.

As for `CC(=O)OC[C@H]1O[C@@H](N2C(=O)/C(=C/c3ccccc3)SC2=S)[C@H](OC(C)=O)[C@@H](OC(C)=O)[C@@H]1OC(C)=O` [Compound 11a, 5-((Z)-Benzylidene)-3-(2′,3′,4′,6′-tetra-O-acetyl-β-D-glucopyranosyl)-2-thioxo-4-thiazolidinone], the figures for the IC50 with A549, in the assay with MCF-7 and at Topoisomerase II were 9.8 ± 0.11 µM, 3.7 ± 0.13 µM and 7.6 ± 0.24 µM, respectively.
